# Results as given in ChEMBL document CHEMBL1123067, “Evaluation of the brain-specific delivery of radioiodinated (iodophenyl)alkyl-substituted amines coupled to a dihydropyridine carrier” (J Med Chem, 1985).
# Key:
# Assay type in all cases: ADME, organism-based
# Rattus norvegicus [1] = assay: Distribution of radioactivity in brain tissues of Sprague-Dawley rats after 30 min injection by intravenously; value ranges from 0.81-1.26; details: in vivo, iv, 0.5 h
# Rattus norvegicus [2] = assay: Distribution of radioactivity in heart tissues of Sprague-Dawley rats after 60 min injection by intravenously; value ranges from 1.68-2.23; details: in vivo, iv, 1 h
# Outline: (§1)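 Female Sprague-Dawley rats, 10–12 weeks old (170–200 g), fed ad libitum, under ether anaesthesia. Each received 15.1 μCi of the ¹²⁵I-labelled pyridinium conjugate or 10.6 μCi of the dihydropyridine conjugate by lateral tail vein. Dose was in 20% Me2SO/saline with vitamin E (~5 mg/mL), 0.22-μm filtered. Five rats per time point. Tissue activity was read against injected-solution standards as % injected dose/g.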
# Rattus norvegicus [3] = assay: Distribution of radioactivity in blood tissues of Sprague-Dawley rats after 15 min injection by intravenously; value ranges from 0.31-0.4; details: in vivo, iv, 0.25 h
# Rattus norvegicus [4] = assay: Distribution of radioactivity in brain tissues of Sprague-Dawley rats after 5 min injection by intravenously; value ranges from 0.97-2.17; details: in vivo, iv
# Rattus norvegicus [5] = assay: Distribution of radioactivity in liver tissues of Sprague-Dawley rats after 60 min injection by intravenously; value ranges from 0.47-1.17; details: in vivo, iv, 1 h; outline: as §1
# Rattus norvegicus [6] = assay: Distribution of radioactivity in liver tissues of Sprague-Dawley rats after 5 min injection by intravenously; value ranges from 1.06-2.71; details: in vivo, iv; outline: as §1
# Rattus norvegicus [7] = assay: Distribution of radioactivity in blood tissues of Sprague-Dawley rats after 30 min injection by intravenously; value ranges from 0.35-0.4; details: in vivo, iv, 0.5 h
# Rattus norvegicus [8] = assay: Distribution of radioactivity in brain tissues of Sprague-Dawley rats after 15 min injection by intravenously; value ranges from 1.05-1.25; details: in vivo, iv, 0.25 h
# Rattus norvegicus [9] = assay: Distribution of radioactivity in kidney tissues of Sprague-Dawley rats after 5 min injection by intravenously; value ranges from 1.64-3.43; details: in vivo, iv; outline: as §1
# [10] = Brain to blood ratio in Sprague-Dawley rats after 60 min injection by intravenously; details: rat, brain and blood, iv
# Outline: (§2)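 Female Sprague-Dawley rats, 10–12 weeks old (170–200 g), fed ad libitum. The ¹²⁵I-labelled agent was dissolved in minimal Me2SO, diluted with saline to a final 20% Me2SO, filtered (0.22 μm), and injected into a lateral tail vein under ether anaesthesia. Tissues were counted against samples of the injected solution and expressed as % injected dose/g (mean, range). Brain/blood ratio is from the means.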
# Rattus norvegicus [11] = assay: Distribution of radioactivity in kidney tissues of Sprague-Dawley rats after 15 min injection by intravenously; value ranges from 1.42-1.82; details: in vivo, iv, 0.25 h; outline: as §1
# Rattus norvegicus [12] = assay: Distribution of radioactivity in liver tissues of Sprague-Dawley rats after 15 min injection by intravenously; value ranges from 1.23-1.78; details: in vivo, iv, 0.25 h; outline: as §1
# Rattus norvegicus [13] = assay: Distribution of radioactivity in heart tissues of Sprague-Dawley rats after 15 min injection by intravenously; value ranges from 2.24-2.58; details: in vivo, iv, 0.25 h
# Rattus norvegicus [14] = assay: Distribution of radioactivity in brain tissues of Sprague-Dawley rats after 60 min injection by intravenously; value ranges from 0.76-1.42; details: in vivo, iv, 1 h
# [15] = Brain to blood ratio in Sprague-Dawley rats after 30 min injection by intravenously; details: rat, brain and blood, iv; outline: as §2
# Rattus norvegicus [16] = assay: Distribution of radioactivity in kidney tissues of Sprague-Dawley rats after 60 min injection by intravenously; value ranges from 0.89-1.19; details: in vivo, iv, 1 h; outline: as §1
# Rattus norvegicus [17] = assay: Distribution of radioactivity in liver tissues of Sprague-Dawley rats after 30 min injection by intravenously; value ranges from 1.06-1.29; details: in vivo, iv, 0.5 h; outline: as §1
# [18] = Brain to blood ratio in Sprague-Dawley rats after 5 min injection by intravenously; details: rat, brain and blood, iv; outline: as §2
# Rattus norvegicus [19] = assay: Distribution of radioactivity in lung tissues of Sprague-Dawley rats after 15 min injection by intravenously; value ranges from 3.10-3.77; details: in vivo, iv, 0.25 h
# Outline: (§3)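 Female Sprague-Dawley rats, 10–12 weeks, 170–200 g, fed ad libitum, five per time point. Agent dissolved in minimal Me2SO, diluted with saline to 20% Me2SO, with vitamin E (~5 mg/mL) added, 0.22-µm filtered. 15.1 or 10.6 µCi (per agent) injected into lateral tail vein under ether. Lungs taken; % injected dose/g against injected-solution standards; mean (range).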
# Rattus norvegicus [20] = assay: Distribution of radioactivity in blood tissues of Sprague-Dawley rats after 60 min injection by intravenously; value ranges from 0.28-0.37; details: in vivo, iv, 1 h
# [21] = Brain to blood ratio in Sprague-Dawley rats after 15 min injection by intravenously; details: rat, brain and blood, iv; outline: as §2
# Rattus norvegicus [22] = assay: Distribution of radioactivity in lung tissues of Sprague-Dawley rats after 30 min injection by intravenously; value ranges from 2.26-2.89; details: in vivo, iv, 0.5 h; outline: as §3
# Rattus norvegicus [23] = assay: Distribution of radioactivity in blood tissues of Sprague-Dawley rats after 5 min injection by intravenously; value ranges from 0.28-0.46; details: in vivo, iv
# Rattus norvegicus [24] = assay: Distribution of radioactivity in lung tissues of Sprague-Dawley rats after 5 min injection by intravenously; value ranges from 3.62-7.08; details: in vivo, iv; outline: as §3
# Rattus norvegicus [25] = assay: Distribution of radioactivity in lung tissues of Sprague-Dawley rats after 60 min injection by intravenously; value ranges from 2.11-3.79; details: in vivo, iv, 1 h; outline: as §3
# Rattus norvegicus [26] = assay: Distribution of radioactivity in heart tissues of Sprague-Dawley rats after 30 min injection by intravenously; value ranges from 1.96-2.46; details: in vivo, iv, 0.5 h
# Rattus norvegicus [27] = assay: Distribution of radioactivity in heart tissues of Sprague-Dawley rats after 5 min injection by intravenously; value ranges from 2.36-3.96; details: in vivo, iv; outline: as §1
# Rattus norvegicus [28] = assay: Distribution of radioactivity in kidney tissues of Sprague-Dawley rats after 30 min injection by intravenously; value ranges from 1.14-1.4; details: in vivo, iv, 0.5 h; outline: as §1
# Rattus norvegicus [29] = assay: Distribution of radioactivity in lung tissues of Sprague-Dawley rats after 15 min injecton by intravenously; 0.58-0.86; details: in vivo, iv, 0.25 h; outline: as §3
# Rattus norvegicus [30] = assay: Distribution of radioactivity in brain tissues of Sprague-Dawley rats after 15 min injecton by intravenously; 0.03-0.06; details: in vivo, iv, 0.25 h
# Rattus norvegicus [31] = assay: Distribution of radioactivity in blood tissues of Sprague-Dawley rats after 5 min injecton by intravenously; 1.0-1.24; details: in vivo, iv
# Rattus norvegicus [32] = assay: Distribution of radioactivity in kidney tissues of Sprague-Dawley rats after 60 min injecton by intravenously; 0.49-0.57; details: in vivo, iv, 1 h; outline: as §1
# Rattus norvegicus [33] = assay: Distribution of radioactivity in brain tissues of Sprague-Dawley rats after 30 min injecton by intravenously; 0.03-0.06; details: in vivo, iv, 0.5 h
# Rattus norvegicus [34] = assay: Distribution of radioactivity in lung tissues of Sprague-Dawley rats after 60 min injecton by intravenously; 0.5-0.65; details: in vivo, iv, 1 h; outline: as §3
# Rattus norvegicus [35] = assay: Distribution of radioactivity in brain tissues of Sprague-Dawley rats after 60 min injecton by intravenously; 0.03-0.06; details: in vivo, iv, 1 h
# Rattus norvegicus [36] = assay: Distribution of radioactivity in blood tissues of Sprague-Dawley rats after 60 min injecton by intravenously; 0.58-0.77; details: in vivo, iv, 1 h
# Rattus norvegicus [37] = assay: Distribution of radioactivity in heart tissues of Sprague-Dawley rats after 5 min injecton by intravenously; 0.79-0.85; details: in vivo, iv; outline: as §1
# Rattus norvegicus [38] = assay: Distribution of radioactivity in kidney tissues of Sprague-Dawley rats after 5 min injecton by intravenously; 1.73-2.64; details: in vivo, iv; outline: as §1
# Rattus norvegicus [39] = assay: Distribution of radioactivity in liver tissues of Sprague-Dawley rats after 15 min injecton by intravenously; 0.81-1.18; details: in vivo, iv, 0.25 h; outline: as §1
# Rattus norvegicus [40] = assay: Distribution of radioactivity in lung tissues of Sprague-Dawley rats after 30 min injecton by intravenously; 0.54-0.7; details: in vivo, iv, 0.5 h; outline: as §3
# Rattus norvegicus [41] = assay: Distribution of radioactivity in liver tissues of Sprague-Dawley rats after 5 min injecton by intravenously; 1.03-1.31; details: in vivo, iv; outline: as §1
# Rattus norvegicus [42] = assay: Distribution of radioactivity in blood tissues of Sprague-Dawley rats after 15 min injecton by intravenously; 0.72-1.03; details: in vivo, iv, 0.25 h
# Rattus norvegicus [43] = assay: Distribution of radioactivity in liver tissues of Sprague-Dawley rats after 30 min injecton by intravenously; 0.54-0.89; details: in vivo, iv, 0.5 h; outline: as §1
# Rattus norvegicus [44] = assay: Distribution of radioactivity in kidney tissues of Sprague-Dawley rats after 15 min injecton by intravenously; 0.62-0.92; details: in vivo, iv, 0.25 h; outline: as §1
# Rattus norvegicus [45] = assay: Distribution of radioactivity in blood tissues of Sprague-Dawley rats after 30 min injecton by intravenously; 0.65-0.83; details: in vivo, iv, 0.5 h
# Rattus norvegicus [46] = assay: Distribution of radioactivity in heart tissues of Sprague-Dawley rats after 15 min injecton by intravenously; 0.68-0.84; details: in vivo, iv, 0.25 h
# Rattus norvegicus [47] = assay: Distribution of radioactivity in brain tissues of Sprague-Dawley rats after 5 min injecton by intravenously; 0.05-0.07; details: in vivo, iv
# Rattus norvegicus [48] = assay: Distribution of radioactivity in lung tissues of Sprague-Dawley rats after 5 min injecton by intravenously; 0.76-0.91; details: in vivo, iv; outline: as §3
# Rattus norvegicus [49] = assay: Distribution of radioactivity in liver tissues of Sprague-Dawley rats after 60 min injecton by intravenously; 0.38-0.57; details: in vivo, iv, 1 h; outline: as §1
# Rattus norvegicus [50] = assay: Distribution of radioactivity in heart tissues of Sprague-Dawley rats after 30 min injecton by intravenously; 0.58-0.82; details: in vivo, iv, 0.5 h; outline: as §1
# Rattus norvegicus [51] = assay: Distribution of radioactivity in kidney tissues of Sprague-Dawley rats after 30 min injecton by intravenously; 0.58-0.73; details: in vivo, iv, 0.5 h; outline: as §1
# Rattus norvegicus [52] = assay: Distribution of radioactivity in heart tissues of Sprague-Dawley rats after 60 min injecton by intravenously; 0.58-0.75; details: in vivo, iv, 1 h; outline: as §1
structure (smiles),measurement,setting,value
CN1C=CCC(C(=O)Nc2ccc([125I])cc2)=C1,Distribution,Rattus norvegicus [1],1.01%
same,Distribution,Rattus norvegicus [2],1.88%
same,Distribution,Rattus norvegicus [3],0.35%
same,Distribution,Rattus norvegicus [4],1.14%
same,Distribution,Rattus norvegicus [5],0.82%
same,Distribution,Rattus norvegicus [6],1.65%
same,Distribution,Rattus norvegicus [7],0.38%
same,Distribution,Rattus norvegicus [8],1.16%
same,Distribution,Rattus norvegicus [9],2.36%
same,Kp at 1 h,[10],3.6
same,Distribution,Rattus norvegicus [11],1.56%
same,Distribution,Rattus norvegicus [12],1.56%
same,Distribution,Rattus norvegicus [13],2.43%
same,Distribution,Rattus norvegicus [14],1.12%
same,Kp at 0.5 h,[15],2.66
same,Distribution,Rattus norvegicus [16],1.07%
same,Distribution,Rattus norvegicus [17],1.18%
same,Kp at 5 min,[18],3.87
same,Distribution,Rattus norvegicus [19],3.3%
same,Distribution,Rattus norvegicus [20],0.31%
same,Kp at 0.25 h,[21],3.29
same,Distribution,Rattus norvegicus [22],2.43%
same,Distribution,Rattus norvegicus [23],0.37%
same,Distribution,Rattus norvegicus [24],4.61%
same,Distribution,Rattus norvegicus [25],2.77%
same,Distribution,Rattus norvegicus [26],2.18%
same,Distribution,Rattus norvegicus [27],2.86%
same,Distribution,Rattus norvegicus [28],1.23%
C[n+]1cccc(C(=O)Nc2ccc([125I])cc2)c1.[I-],Distribution,Rattus norvegicus [29],0.72%
same,Distribution,Rattus norvegicus [30],0.05%
same,Distribution,Rattus norvegicus [31],1.11%
same,Distribution,Rattus norvegicus [32],0.53%
same,Distribution,Rattus norvegicus [33],0.04%
same,Distribution,Rattus norvegicus [34],0.57%
same,Distribution,Rattus norvegicus [35],0.04%
same,Distribution,Rattus norvegicus [36],0.67%
same,Distribution,Rattus norvegicus [37],0.83%
same,Distribution,Rattus norvegicus [38],2.1%
same,Distribution,Rattus norvegicus [39],1.04%
same,Distribution,Rattus norvegicus [40],0.62%
same,Distribution,Rattus norvegicus [41],1.18%
same,Distribution,Rattus norvegicus [42],0.87%
same,Distribution,Rattus norvegicus [43],0.71%
same,Distribution,Rattus norvegicus [44],0.74%
same,Distribution,Rattus norvegicus [45],0.75%
same,Distribution,Rattus norvegicus [46],0.76%
same,Distribution,Rattus norvegicus [47],0.06%
same,Distribution,Rattus norvegicus [48],0.84%
same,Distribution,Rattus norvegicus [49],0.49%
same,Distribution,Rattus norvegicus [50],0.68%
same,Distribution,Rattus norvegicus [51],0.65%
same,Distribution,Rattus norvegicus [52],0.67%
